Calls of active or inactive are those of the source. The rule behind the calls is not given here.
Tests used:
[1] = organism: Rattus norvegicus; conditions: Sprague-Dawley, Cerebral cortex, at 1 mM
[2] = organism: Rattus norvegicus; experiment: (§1) Displacement of [3H]-3-hydroxycyclopent-1-enecarboxylic acid from GHB binding site in Sprague-Dawley rat cerebral cortex after 1 hr by scintillation counting analysis; type: tissue-based
Outline: (§2)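 Rat cerebrocortical membranes incubated with 10 nM [3H]-ligand and competitor over a concentration range. Conditions follow the earlier [3H]NCS-382 protocol. Non-specific binding defined with 1 mM GHB. IC50 taken from inhibition curves. Each experiment run in triplicate, with three additional repeats.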

[3] = system: MDCK; experiment: Apparent permeability from basolateral to apical side in MDCK cells expressing MDR1; type: ADME, cell-based, Canis lupus familiaris; conditions: dog
[4] = Ratio of drug level in brain to plasma in C57 mouse at 10 mg/kg, po after 30 mins by LC-MS/MS analysis; type: ADME, organism-based; design: dose 10 mg/kg, route oral; conditions: read-out: BPR
Outline: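 Mice dosed orally at 10 mg/kg, a single acute dose. Brain and plasma sampled 30 minutes after dosing, and the brain-to-plasma concentration ratio calculated.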

[5] = Displacement of [3H]NCS-382 from GHB binding site in Sprague-Dawley rat brain synaptic membranes after 1 hr by scintillation counting analysis; type: cell membranes, Membrane
[6] = as §1; type: tissue-based
Outline: as §2

[7] = Chemical stability of the compound in Milli-Q water at -30 degC by HPLC analysis; type: physicochemical; conditions: buffer
Outline: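 HPLC purity tracking (area%, 245 nm) of the compound dissolved at 2 mg/mL in MilliQ water (pH 3.5). Stored at −30±2°C and also at room temperature, sampled over time (days to over a year).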

[8] = system: MDCK; experiment: Apparent permeability from apical to basolateral side in MDCK cells expressing MDR1; type: ADME, cell-based, Canis lupus familiaris; conditions: dog
[9] = Radiochemical stability of the compound in aqueous solution of gentisic acid by HPLC analysis; type: physicochemical; conditions: buffer
Outline: (§3)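 [3H]-labelled compound tested for protection against radiolysis in four formulations, including ethanol and aqueous gentisic acid (50 mM), at 1 mCi/mL. Stability followed by HPLC (area%, 245 nm).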

[10] = Radiochemical stability of the compound in ethanol at 1 mCi/mL by HPLC analysis; type: physicochemical
Outline: as §3

[11] = organism: Rattus norvegicus; conditions: Sprague-Dawley, Cerebral cortex, at 100 µM

Compound | inhibition [2] | permeability [3] | Kp at 0.5 h [4] | IC50 [6] [nM] | pIC50 [6] | permeability [8] | further results
NCC(CC(=O)O)c1ccc(Cl)cc1 (stereo not given) | – | – | – | – | – | – | inhibition [1]: inactive
O=C(O)C1=CC(O)CC1 (racemic) [listing 1 of 2 here] | Dose-dependent effect | – | – | – | – | – | –
O=C(O)C1=CC(O)CC1 (racemic) [listing 2 of 2 here] | – | impermeable | 0.37 | 73 | 7.14 | impermeable | Ki [5]: 160 nM; Stability [7]: 16 months
O=C(O)C1=CC(O)CC1 (stereo not given) | Dose-dependent effect | – | – | – | – | – | –
O=C(O)CCCO [OXYBATE] | Dose-dependent effect | impermeable | 0.2 | 1140 | 5.94 | impermeable | –
[3H]C1(O)C=C(C(=O)O)CC1 (stereo not given) | – | – | – | – | – | – | Stability [9]: Stable; Stability [10]: Stable
COc1ccc(-c2ccc(=N)n(CCCC(=O)O)n2)cc1 | – | – | – | – | – | – | inhibition [11]: Active
O=C([O-])C1=CC(O)CC1.[Na+] (stereo not given) | – | – | – | 116 | 6.93 | – | –
O=C(O)/C=C1\CCCc2ccccc2C1O (stereo not given) | – | impermeable | 0.38 | – | – | impermeable | inhibition [11]: Active
